# T cruzi repl – blocks replication of Trypanosoma cruzi; T. cruzi beta-gal in NIH3T3, luminescence, 90 h; inhibition, % (test concentration not listed); 1.4% of 300,000 active;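 active = mean inhibition across valid replicates above about 55%, limit read from the data; inconclusive = mean below that limit but half or more replicates reach it; inactive = mean below it, under half of replicates reach it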;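 note: signal also drops with host cell toxicity which is not excluded here; higher percent means less beta-gal luminescence so fewer parasites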
#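 System – NIH/3T3 host cells with β-galactosidase reporter T. cruzi · Doses – single 50 nL compound addition per well in DMSO · Reagent – 5000 T. cruzi trypomastigotes/well · Medium – Low-serum DMEM with 2% FBS · Timing – ≥90 h infection period, 3 h prior cell attachment · Evaluation – parasite load inhibition, % · Technique – GalScreen luminescence, 60 min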
# Calb FLC – C. albicans growth modulation with fluconazole | C. albicans CaCi-2 + fluconazole, Alamar Blue growth, 48 h | growth inhibition, % (test concentration not listed) | AID 1979 | 0.57% of 300,000 active;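 active = growth inhibition above about 58% in most replicates, limit read from the data, passing the limit was not always enough; inconclusive = exactly half the replicates above a set limit; inactive = most replicates below a set limit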;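 note: all wells also contain fluconazole at 8 µg/ml as a sub-toxic cotreatment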
# Mdm2-MdmX inh – disrupts the human Mdm2-MdmX interaction. SaOS-2 split-luciferase Mdm2/MdmX complementation, luminescence. inhibition, % at 8 µM. 3% of 330,000 active;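 active = inhibition of at least 50% at 8 µM in the primary screen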
# Target sequence (O15151 whole entry, looked up): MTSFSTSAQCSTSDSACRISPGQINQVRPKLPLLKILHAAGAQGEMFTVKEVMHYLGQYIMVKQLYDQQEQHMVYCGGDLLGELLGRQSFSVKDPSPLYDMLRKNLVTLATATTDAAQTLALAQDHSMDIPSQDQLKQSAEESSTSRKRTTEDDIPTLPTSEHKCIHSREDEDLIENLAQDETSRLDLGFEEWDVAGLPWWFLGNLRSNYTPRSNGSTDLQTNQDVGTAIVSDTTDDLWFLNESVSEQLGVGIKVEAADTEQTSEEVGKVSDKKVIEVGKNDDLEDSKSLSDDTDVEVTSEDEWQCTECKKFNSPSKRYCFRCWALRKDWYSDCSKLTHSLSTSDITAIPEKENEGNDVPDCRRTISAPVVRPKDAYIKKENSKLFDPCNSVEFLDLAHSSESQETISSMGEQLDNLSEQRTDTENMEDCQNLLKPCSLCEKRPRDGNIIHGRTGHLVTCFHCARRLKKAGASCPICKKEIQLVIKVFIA
# Target sequence (Q00987 whole entry, looked up): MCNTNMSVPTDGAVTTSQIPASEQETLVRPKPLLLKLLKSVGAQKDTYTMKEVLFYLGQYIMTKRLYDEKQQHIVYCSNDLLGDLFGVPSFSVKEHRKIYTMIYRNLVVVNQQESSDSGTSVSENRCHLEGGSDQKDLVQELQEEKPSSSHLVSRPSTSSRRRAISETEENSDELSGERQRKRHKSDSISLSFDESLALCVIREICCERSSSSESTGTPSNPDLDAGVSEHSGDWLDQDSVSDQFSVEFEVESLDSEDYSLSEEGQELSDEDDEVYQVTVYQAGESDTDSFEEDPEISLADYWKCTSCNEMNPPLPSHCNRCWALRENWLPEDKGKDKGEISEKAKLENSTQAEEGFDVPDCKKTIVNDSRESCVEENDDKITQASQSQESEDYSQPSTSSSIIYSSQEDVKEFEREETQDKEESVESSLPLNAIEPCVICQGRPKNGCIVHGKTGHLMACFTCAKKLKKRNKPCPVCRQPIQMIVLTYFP
# CSC inhib – cancer stem cell inhibition | 1.1% of 300,000 active | inhibition, % at 7.5 µM | cancer stem cell-like cells viability, luminescence; in the data active = inhibition above about 75%; inconclusive = no clear call, values can overlap the other calls; tested in HMLE shEcad cells
# Beta cell apopt – blocks beta cell apoptosis. INS-1E cytokine-induced death, ATP luminescence, 48 h; percent of positive-control rescue, neutral wells zero. 0.8% of 300,000 active. protection from apoptosis, % (test concentration not listed);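 active = Every replicate reaches about 75%, or at least half do and their mean reaches it too, limit read from the data; inconclusive = At least half of replicates reach the limit but their mean does not; inactive = Under half of replicates reach the limit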;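 note: higher means more ATP so stronger rescue from cytokine killing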
# SKKanGAS inh – blocks kanamycin growth of S. pyogenes SKKanGAS strain; BacTiter-Glo, 6 h; inhibition, % at 7.5 µM; 1.3% of 300,000 active; AID 1662;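 active = mean replicate score, as percent of positive control median, at least 50; inconclusive = mean below 50 but one replicate at or above 50; inactive = mean and every replicate below 50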;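 note: strain carries kanamycin resistance gene driven by streptokinase promoter and grows in 40 µg/ml kanamycin; loss of luminescence reflects streptokinase promoter inhibition or plain growth inhibition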
# Mdm2-MdmX conf – confirmation of human Mdm2/MdmX interaction inhibitors; Mdm2-MdmX binding, luminescent assay; inhibition, % at 8 µM; shares compounds with Mdm2-MdmX inh; 55% of 10,000 active; in the data active = inhibition above about 40%
# Full FLuc ctr – full-length luciferase inhibition in Mdm2/MdmX counter-screen; inhibition, % at 8 µM; SaOS-2 full-length luciferase counterscreen, luminescence; 77% of 6,200 active; shares compounds with Mdm2-MdmX inh;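 active = mean inhibition at 8 µM reaching about 37%, which flags the compound as non-specific, limit read from the data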;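 note: p53-null SaOS-2 cells with luciferase driven by a doxycycline-inducible promoter; compound on cells about two nights before reading with doxycycline added after day one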
# A number is an active result; . = inactive; ? = inconclusive; / = not tested or not shown. Hits are enriched below; roughly 5.7% of the tested compounds scored in any of these assays.
SMILES,T cruzi repl,Calb FLC,Mdm2-MdmX inh,CSC inhib,Beta cell apopt,SKKanGAS inh,Mdm2-MdmX conf,others
Cc1ccc(NC(=O)COC(=O)Cc2ccc(Br)cc2)cc1S(=O)(=O)N1CCOCC1,/,/,.,.,.,/,/,
CCC(=O)c1ccc(O)c(CC=C(C)C)c1,.,.,57,/,.,.,44,Full FLuc ctr=42
Cc1ccc(S(=O)(=O)c2c(N)n(CCN3CCOCC3)c3nc4ccccc4nc23)cc1C,.,.,.,.,.,.,/,
CCc1ccc(-c2cc(C)no2)cc1S(=O)(=O)N1CCN(c2ccccc2)CC1,.,.,59.5,.,.,.,43.1,Full FLuc ctr=46.6
Cc1ccc(C)c(S(=O)(=O)Nc2ccc(-n3cnnn3)cc2)c1,/,/,.,.,.,/,/,
CCc1cccc(C)c1NC(=O)CSc1nnc(C)o1,.,.,.,.,/,.,/,
COc1cc2nc(SCC(N)=O)n(CCC3=CCCCC3)c(=O)c2cc1OC,.,.,79.6,.,.,.,.,
COc1cc(/C=N/n2c(=S)[nH]nc(C)c2=O)cc([N+](=O)[O-])c1O,.,.,.,.,/,.,/,
CC1Cc2ccccc2N1S(=O)(=O)c1cnc(Cl)c(Cl)c1 (stereo not drawn),.,.,.,.,.,.,/,
Cc1cccc(NC(=S)/N=C(\N)Nc2nc(C)c3ccc(C)cc3n2)c1,59.8,.,58.5,.,.,?,.,Full FLuc ctr=53.7
COc1ccc(NC(=O)CN(C)C(=O)Cc2ccc(S(=O)(=O)N3CCOCC3)s2)cc1,.,.,.,.,.,.,/,
CC(=O)Nc1sc(C)c(C)c1C(=O)OCC(=O)NC(C)c1ccccc1 (stereo not drawn),/,/,.,/,/,/,/,
O=C1c2ccccc2-c2n[nH]c3cccc1c23,/,/,53.4,/,/,/,.,
N/C(=C\C(=O)c1cc(Cl)ccc1O)C(Cl)(Cl)Cl,.,.,95,85,.,.,57,Full FLuc ctr=54
C=CC(=O)Nc1sc2c(c1C(N)=O)CCCC2,.,.,53.1,.,.,.,.,
Cc1cc(C)cc(NC(=O)CCn2c(=O)c3cccn3c3ccccc32)c1,.,.,56,.,.,.,50,Full FLuc ctr=52
COc1ccc(NC(=O)Nc2cccc3c2O[C@H](CN(C)S(=O)(=O)c2ccc(OC)cc2)[C@@H](C)CN([C@H](C)CO)C3=O)cc1,/,/,.,.,.,/,/,
O=c1cc(CN2CCN(S(=O)(=O)c3cccc(Cl)c3)CC2)c2ccc(O)cc2o1,/,/,.,.,.,/,/,
COc1ccc(-c2nc(SC(C)C(=O)NC3CC3)n[nH]2)cc1 (stereo not drawn),/,/,.,/,/,/,/,
O=C(Nc1nc2ccccc2[nH]1)c1cccs1,.,.,.,.,.,.,/,
CC1CC(C)CN(CCCNC(=O)c2cc3c(s2)-c2ccccc2OC3)C1 (stereo not drawn),.,.,.,.,.,.,/,
COc1cc(C(CCN2CCCC(C)C2)c2c(OC)cc(OC)c3c(-c4ccccc4)cc(=O)oc23)cc(OC)c1OC (stereo not drawn),.,.,82,.,.,.,.,
O=S(=O)(NCC(c1cccnc1)N1CCc2ccccc2C1)c1ccccc1 (stereo not drawn),.,.,.,.,.,.,/,
O=C(COC(=O)c1nc(Cl)c(Cl)c(Cl)c1Cl)NCc1ccccc1,/,/,54,/,/,/,.,
CCOC(=O)c1c(C)n(-c2ccc(OC)cc2)c2ccc(O)c(CN(C)C)c12,.,.,64,.,.,.,44,Full FLuc ctr=54
SMILES,T cruzi repl,Calb FLC,Mdm2-MdmX inh,CSC inhib,Beta cell apopt,SKKanGAS inh,Mdm2-MdmX conf,others
CCOC(=O)C1CCN(C(=O)Cn2c(=O)oc3cc(S(=O)(=O)N4CCCC4)ccc32)CC1,.,.,.,.,.,.,/,
O=C(CC1C(=O)NCCN1Cc1ccc(-c2ccccc2)cc1)NCc1ccccc1 (stereo not drawn),.,.,.,.,.,.,/,
CC(=O)OC[C@]12CC[C@H]3[C@@](C)(CC[C@H]4C(C)(C)CCC[C@]34C)[C@@H]1C[C@@H](C1=CC(=O)O[C@@H]1OC(C)=O)O2,/,/,100.5,125.5,91.7,/,98.7,Full FLuc ctr=.
O=C(Nc1c(-c2ccccc2)nc2ccccn12)c1ccccc1F,.,/,.,.,.,.,/,
COc1ccccc1N1CCN(C(=O)c2ccc(-c3ccc(Cl)cc3)o2)CC1,/,/,56.5,.,.,/,55.6,Full FLuc ctr=59.2
COc1ccc(C)cc1NC(=O)CCCN1C(=O)C(c2ccccc2)Oc2cccnc21 (stereo not drawn),.,.,.,.,.,.,/,
C=CCn1c(SCC(=O)Nc2cc(C)on2)nc2sc(C)c(C)c2c1=O,.,.,51,.,.,.,.,
Oc1cc(NCCc2cccnc2)cc2cccnc12,/,/,.,/,.,/,/,
O=C1c2ccccc2NC(c2ccc(Cl)cc2Cl)N1O (stereo not drawn),.,.,65.2,/,.,.,46.1,Full FLuc ctr=.
CC(C)C(=O)N1CCN(c2ccc(NC(=O)c3ccc([N+](=O)[O-])o3)cc2)CC1,.,?,72,.,.,.,52,Full FLuc ctr=.
C[C@@]12C(=O)N(c3cccc(F)c3)C(=O)N1[C@@H]1c3ccccc3OC[C@@H]1[C@H]2c1ccccc1,/,/,.,.,.,/,/,
COc1cc(/C=N/NC(N)=S)cc(Br)c1OCc1ccccc1F,.,.,.,.,.,.,/,
COc1ccccc1C(=O)/C=C/c1ccc(N2CCCCC2)c([N+](=O)[O-])c1,.,.,98.8,/,/,.,.,Full FLuc ctr=70.3
CC1CCN(Cc2c(C(=O)N/N=C/c3ccc(C(C)(C)C)cc3)nnn2-c2nonc2N)CC1,.,?,50,.,.,.,.,
COc1cccc(C(N)=O)c1OC(=O)Cc1ccccc1F,.,.,.,.,.,.,/,
O=c1c2cccnc2[nH]c(=S)n1CCC1=CCCCC1,.,.,63.0,.,.,.,.,
C[C@@H](c1ccccc1)N1C[C@H]2CCCN2c2cc(Br)ccc2S1(=O)=O,/,/,53.8,/,/,/,42.5,Full FLuc ctr=41.4
CSCCC(NS(=O)(=O)c1ccccc1F)C(=O)N1CCCCCCC1 (stereo not drawn),.,.,.,/,.,.,/,
Cc1cccc(N2C(=O)N3[C@H]4c5ccccc5OC[C@@H]4[C@@H](c4ccccc4)[C@@]3(C)C2=O)c1,/,/,.,.,.,/,/,
COc1cc(OC)c2c(-c3cccc(-c4ccc(CO)cc4)c3)cc(=O)oc2c1,/,/,74.1,/,/,/,63.3,Full FLuc ctr=62.0
COC(=O)c1cc(=O)n(Cc2ccc3c(c2)OCO3)c(=Nc2ccccc2)s1,.,.,.,.,.,.,/,
CSc1c(CC(=O)Nc2ccccc2)n(Cc2ccccc2)c2ccccc12,.,.,59.6,.,.,.,.,
